Reference: ChEMBL document CHEMBL2163259, “ADME-guided design and synthesis of aryloxanyl pyrazolone derivatives to block mutant superoxide dismutase 1 (SOD1) cytotoxicity and protein aggregation: potential application for the treatment of amyotrophic lateral sclerosis” (J Med Chem, 2012)

What was measured:
[1] = test system: Superoxide dismutase [Cu-Zn] (Homo sapiens), P00441 [G94A]; assay: Inhibition of SOD1 G93A mutant aggregation-induced cytotoxicity in rat PC12 cells assessed as cell viability incubated for 24 hrs and measured 72 hrs post compound dose by cytotoxicity protection assay; type: cell-based; conditions: PC-12
Summary of the method: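 PC12 cells expressing G93A SOD1-YFP fusion seeded 15000 cells/well, grown 24 h before dosing. 12-point dose response, top 32 μM, twofold dilutions. After 24 h, MG132 added (100 nM final). Viability measured 48 h later with Calcein-AM (1 μM final, 20 min, room temperature) fluorescence. EC50 derived from dose-response.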

[2] = test system: Caco-2; assay: Apparent permeability from apical to basolateral side in human Caco2 cells; type: ADME, cell-based
[3] = species: Rattus norvegicus; assay: Inhibition of rat GABA transporter at 10 uM by radioligand displacement assay
Summary of the method: (§1)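 Single concentration of 10 μM, tested in duplicate as part of a contracted panel of 68 in vitro enzyme and receptor assays. The panel covers common adverse CNS, cardiovascular, pulmonary and genotoxic targets.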

[4] = target: Cytochrome P450 2C9 (Homo sapiens, UniProt P11712); assay: Inhibition of CYP2C9; type: ADME
Summary of the method: (§2)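 Reversible inhibition of CYP isozymes in human liver microsomes, each isozyme with a single probe substrate. CYP3A4 tested with both testosterone and midazolam. IC50 determined.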

[5] = target: Estrogen receptor (Homo sapiens) (UniProt P03372); assay: Inhibition of human estrogen receptor-alpha at 10 uM by radioligand displacement assay; summary of the method: as §1
[6] = target: Histamine H2 receptor (Homo sapiens) (UniProt P25021); assay: Inhibition of human histamine H2 receptor at 10 uM by radioligand displacement assay; summary of the method: as §1
[7] = target: Gamma-aminobutyric acid type B receptor subunit 1 (Homo sapiens) (UniProt Q9UBS5); assay: Inhibition of human GABAB1A receptor at 10 uM by radioligand displacement assay
Summary of the method: (§3)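 LeadProfilingScreen panel of 68 in vitro enzyme and receptor assays. Compound tested at 10 μM in duplicate.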

[8] = target: Endothelin-1 receptor (Homo sapiens) (UniProt P25101); assay: Inhibition of human endothelin ETA at 10 uM by radioligand displacement assay; summary of the method: as §1
[9] = species: Rattus norvegicus; assay: Inhibition of rat Rolipram binding site at 10 uM by radioligand displacement assay; summary of the method: as §1
[10] = target: Cytochrome P450 3A4 (Homo sapiens, UniProt P08684); assay: Inhibition of CYP3A4 using midazolam as substrate; type: ADME; summary of the method: as §2
[11] = test system: Plasma; assay: Plasma protein binding in human; type: ADME, cell-free
[12] = Clearance in Sprague-Dawley rat at 1 mg/kg, iv; type: ADME, organism-based; design: dose 1 mg/kg, route intravenous; conditions: in vivo
Summary of the method: (§4)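 Sprague-Dawley rats given a single 1 mg/kg bolus, intravenous or oral. Plasma PK parameters (AUC, dose-normalised AUC, half-life, clearance, Vss, Cmax, Tmax, oral bioavailability) derived from plasma levels.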

[13] = target: Delta-type opioid receptor (Homo sapiens) (UniProt P41143); assay: Inhibition of human delta-type opioid receptor at 10 uM by radioligand displacement assay; summary of the method: as §3
[14] = target: Adenosine receptor A1 (Homo sapiens) (UniProt P30542); assay: Inhibition of human adenosine A1 receptor at 10 uM by radioligand displacement assay; summary of the method: as §3
[15] = target: Cytochrome P450 2D6 (Homo sapiens, UniProt P10635); assay: Inhibition of CYP2D6; type: ADME; summary of the method: as §2
[16] = Half life in Sprague-Dawley rat at 1 mg/kg, po; type: ADME, organism-based; design: dose 1 mg/kg, route oral; conditions: in vivo; summary of the method: as §4
[17] = Half life in Sprague-Dawley rat at 1 mg/kg, iv; type: ADME, organism-based; design: dose 1 mg/kg, route intravenous; conditions: in vivo; summary of the method: as §4
[18] = Volume of distribution at steady state in Sprague-Dawley rat at 1 mg/kg, iv; type: ADME, organism-based; design: dose 1 mg/kg, route intravenous; conditions: in vivo, read-out: Vdss
Summary of the method: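 Sprague-Dawley rats received a single bolus of 1 mg/kg by i.v. or by oral route. Plasma PK parameters were derived from the plasma concentration profile.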

[19] = Half life in human microsomes at 5 uM incubated for 1 hr at 37 degC in presence of NADPH; type: ADME, Microsome; conditions: 1 h, 5 µM
[20] = target: Epidermal growth factor receptor (Homo sapiens) (UniProt P00533); assay: Inhibition of human epidermal growth factor receptor at 10 uM by radioligand displacement assay; summary of the method: as §1
[21] = target: Platelet-activating factor receptor (Homo sapiens) (UniProt P25105); assay: Inhibition of platelet activating factor receptor at 10 uM by radioligand displacement assay; summary of the method: as §1
[22] = species: Homo sapiens; assay: Inhibition of human nicotinic acetylcholine receptor bungarotoxin binding site at 10 uM by radioligand displacement assay
Summary of the method: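 Single concentration of 10 μM, tested in duplicate in a contract panel of 68 in vitro enzyme and receptor binding assays covering common adverse CNS, cardiovascular, pulmonary and genotoxic targets.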

[23] = test system: Plasma; assay: Plasma protein binding in rat; type: ADME, cell-free
[24] = species: Rattus norvegicus; assay: Inhibition of rat imidazoline I2 receptor at 10 uM by radioligand displacement assay; summary of the method: as §1
[25] = species: Mus musculus; assay: Inhibition of mouse phorbol ester site of PKC at 10 uM by radioligand displacement assay; summary of the method: as §1
[26] = target: Muscarinic acetylcholine receptor M3 (Homo sapiens) (UniProt P20309); assay: Inhibition of human muscarinic M3 receptor at 10 uM by radioligand displacement assay; summary of the method: as §1
[27] = AUClast in Sprague-Dawley rat at 1 mg/kg, iv; type: ADME, organism-based; design: dose 1 mg/kg, route intravenous, time 0 - last; conditions: plasma; summary of the method: as §4
[28] = species: Rattus norvegicus; assay: Inhibition of rat N-type calcium channel at 10 uM by radioligand displacement assay; summary of the method: as §1
[29] = target: Endothelin receptor type B (Homo sapiens) (UniProt P24530); assay: Inhibition of human endothelin ETB at 10 uM by radioligand displacement assay; summary of the method: as §1
[30] = species: Oryctolagus cuniculus; assay: Inhibition of rabbit Purinergic P2X receptor at 10 uM by radioligand displacement assay; type: tissue-based; summary of the method: as §1
[31] = target: Adenosine receptor A2a (Homo sapiens) (UniProt P29274); assay: Inhibition of human adenosine A2 receptor at 10 uM by radioligand displacement assay; summary of the method: as §3
[32] = target: Beta-2 adrenergic receptor (Homo sapiens) (UniProt P07550); assay: Inhibition of human beta2 adrenergic receptor at 10 uM by radioligand displacement assay; summary of the method: as §3
[33] = Toxicity in ip dosed wild type mouse administered twice daily; type: organism-based; conditions: in vivo
Summary of the method: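 Tolerability was tested in wild-type mice by i.p. injection twice daily. Each injection increased the dose one-fold, up to 75 mg/kg.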

[34] = AUClast in Sprague-Dawley rat at 1 mg/kg, po; type: ADME, organism-based; design: dose 1 mg/kg, route oral, time 0 - last; conditions: plasma; summary of the method: as §4
[35] = species: Rattus norvegicus; assay: Inhibition of rat purinergic P2Y receptor at 10 uM by radioligand displacement assay; summary of the method: as §1
[36] = Plasma concentration in B6SJL mouse at 300 mg/kg after 3 hrs by mass spectrometry; type: ADME, organism-based; design: dose 300 mg/kg
Summary of the method: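 B6SJL mice were given a single 300 mg/kg intraperitoneal bolus. Blood and brain were collected at 0, 1, 3, 6, 12 and 24 h, flash-frozen in liquid nitrogen and stored at -80 °C. Samples were analyzed by mass spectrometry with ESI ionization in MRM mode.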

[37] = species: Rattus norvegicus; assay: Inhibition of rat GABAA receptor muscimol site at 10 uM by radioligand displacement assay; summary of the method: as §1
[38] = target: Alpha-2A adrenergic receptor (Homo sapiens) (UniProt P08913); assay: Inhibition of human adrenergic alpha2A receptor at 10 uM by radioligand displacement assay; summary of the method: as §3
[39] = target: 5-hydroxytryptamine receptor 1A (Homo sapiens) (UniProt P08908); assay: Inhibition of human 5HT1A receptor at 10 uM by radioligand displacement assay; summary of the method: as §3
[40] = species: Rattus norvegicus; assay: Inhibition of rat kainate receptor glutamate binding site at 10 uM by radioligand displacement assay; summary of the method: as §1

Chain of Histamine H2 receptor (Homo sapiens) (P25021 whole entry): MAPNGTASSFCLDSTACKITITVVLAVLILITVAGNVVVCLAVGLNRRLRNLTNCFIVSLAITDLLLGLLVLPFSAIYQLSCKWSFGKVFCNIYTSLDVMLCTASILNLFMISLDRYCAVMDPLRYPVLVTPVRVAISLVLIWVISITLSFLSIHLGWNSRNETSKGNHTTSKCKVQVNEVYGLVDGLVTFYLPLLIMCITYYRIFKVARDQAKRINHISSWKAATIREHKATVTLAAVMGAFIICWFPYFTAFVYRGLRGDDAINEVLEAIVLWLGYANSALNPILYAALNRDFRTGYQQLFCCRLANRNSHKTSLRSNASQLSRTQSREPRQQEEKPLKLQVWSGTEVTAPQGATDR
Chain of 5-hydroxytryptamine receptor 1A (Homo sapiens) (P08908 whole entry): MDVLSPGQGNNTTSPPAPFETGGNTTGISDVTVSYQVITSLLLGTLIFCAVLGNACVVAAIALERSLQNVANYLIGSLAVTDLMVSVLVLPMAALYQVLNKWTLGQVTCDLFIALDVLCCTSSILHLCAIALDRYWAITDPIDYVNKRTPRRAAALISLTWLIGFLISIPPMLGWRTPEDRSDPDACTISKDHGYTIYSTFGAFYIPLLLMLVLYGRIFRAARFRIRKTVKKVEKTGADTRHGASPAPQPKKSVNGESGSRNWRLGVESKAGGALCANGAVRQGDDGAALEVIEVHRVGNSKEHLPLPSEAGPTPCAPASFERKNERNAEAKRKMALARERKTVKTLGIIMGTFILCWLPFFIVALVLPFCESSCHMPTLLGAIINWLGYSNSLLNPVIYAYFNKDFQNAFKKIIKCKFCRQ
Chain of Muscarinic acetylcholine receptor M3 (Homo sapiens) (P20309 whole entry, looked up): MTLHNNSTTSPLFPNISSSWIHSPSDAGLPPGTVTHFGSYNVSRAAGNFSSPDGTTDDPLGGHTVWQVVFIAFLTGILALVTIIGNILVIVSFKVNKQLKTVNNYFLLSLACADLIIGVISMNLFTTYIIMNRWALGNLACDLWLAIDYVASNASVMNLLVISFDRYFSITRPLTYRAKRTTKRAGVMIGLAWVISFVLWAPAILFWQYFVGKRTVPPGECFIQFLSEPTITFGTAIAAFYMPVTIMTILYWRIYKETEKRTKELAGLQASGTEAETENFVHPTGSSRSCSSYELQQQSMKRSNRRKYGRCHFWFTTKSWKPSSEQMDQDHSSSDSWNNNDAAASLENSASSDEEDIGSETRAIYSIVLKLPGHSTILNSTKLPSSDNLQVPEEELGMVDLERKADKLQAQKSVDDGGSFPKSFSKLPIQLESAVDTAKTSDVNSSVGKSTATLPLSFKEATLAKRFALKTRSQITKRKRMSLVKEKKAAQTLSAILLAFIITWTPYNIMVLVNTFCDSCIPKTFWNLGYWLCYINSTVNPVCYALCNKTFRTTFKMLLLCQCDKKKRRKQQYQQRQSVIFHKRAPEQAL
Chain of Platelet-activating factor receptor (Homo sapiens) (P25105 whole entry): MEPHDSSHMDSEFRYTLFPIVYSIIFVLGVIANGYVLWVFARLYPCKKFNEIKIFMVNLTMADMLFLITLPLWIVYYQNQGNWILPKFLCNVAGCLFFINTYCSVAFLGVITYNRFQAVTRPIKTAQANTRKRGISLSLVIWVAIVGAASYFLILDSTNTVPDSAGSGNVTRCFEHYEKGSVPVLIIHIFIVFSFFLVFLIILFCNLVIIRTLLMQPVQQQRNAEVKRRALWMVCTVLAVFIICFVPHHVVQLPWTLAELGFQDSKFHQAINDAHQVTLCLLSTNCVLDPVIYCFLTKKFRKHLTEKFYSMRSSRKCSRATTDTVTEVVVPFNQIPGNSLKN
Chain of Epidermal growth factor receptor (Homo sapiens) (P00533 whole entry): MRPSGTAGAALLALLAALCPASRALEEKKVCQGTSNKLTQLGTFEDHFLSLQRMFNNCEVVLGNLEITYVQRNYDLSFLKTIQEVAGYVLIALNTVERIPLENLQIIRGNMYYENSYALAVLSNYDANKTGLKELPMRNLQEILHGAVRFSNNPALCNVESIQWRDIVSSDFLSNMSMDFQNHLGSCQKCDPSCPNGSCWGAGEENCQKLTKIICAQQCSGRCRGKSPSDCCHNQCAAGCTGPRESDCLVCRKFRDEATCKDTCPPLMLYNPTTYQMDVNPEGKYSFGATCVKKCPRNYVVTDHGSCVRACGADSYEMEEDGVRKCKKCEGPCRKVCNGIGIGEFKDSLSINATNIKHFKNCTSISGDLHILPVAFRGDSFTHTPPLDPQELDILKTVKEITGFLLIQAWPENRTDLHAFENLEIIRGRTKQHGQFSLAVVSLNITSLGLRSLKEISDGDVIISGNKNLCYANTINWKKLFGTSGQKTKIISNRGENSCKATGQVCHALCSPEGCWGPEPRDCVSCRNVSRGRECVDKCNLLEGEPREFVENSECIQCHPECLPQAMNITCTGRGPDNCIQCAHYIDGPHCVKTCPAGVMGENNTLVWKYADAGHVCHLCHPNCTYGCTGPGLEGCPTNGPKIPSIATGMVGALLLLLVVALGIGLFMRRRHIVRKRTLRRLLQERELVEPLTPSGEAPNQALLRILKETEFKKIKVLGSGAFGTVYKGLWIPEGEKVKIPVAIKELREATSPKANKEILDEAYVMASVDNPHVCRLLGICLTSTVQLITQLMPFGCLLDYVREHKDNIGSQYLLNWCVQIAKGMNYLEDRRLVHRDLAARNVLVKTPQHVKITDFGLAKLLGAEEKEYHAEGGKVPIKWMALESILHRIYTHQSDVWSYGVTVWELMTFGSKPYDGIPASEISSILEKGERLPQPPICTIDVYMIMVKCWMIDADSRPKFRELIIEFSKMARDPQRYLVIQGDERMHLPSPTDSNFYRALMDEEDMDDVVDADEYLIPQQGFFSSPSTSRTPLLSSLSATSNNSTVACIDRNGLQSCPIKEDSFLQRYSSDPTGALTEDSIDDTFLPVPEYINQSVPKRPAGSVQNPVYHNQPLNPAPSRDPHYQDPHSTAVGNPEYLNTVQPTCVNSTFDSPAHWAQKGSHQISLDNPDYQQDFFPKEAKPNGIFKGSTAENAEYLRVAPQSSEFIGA
Chain of Gamma-aminobutyric acid type B receptor subunit 1 (Homo sapiens) (Q9UBS5 whole entry): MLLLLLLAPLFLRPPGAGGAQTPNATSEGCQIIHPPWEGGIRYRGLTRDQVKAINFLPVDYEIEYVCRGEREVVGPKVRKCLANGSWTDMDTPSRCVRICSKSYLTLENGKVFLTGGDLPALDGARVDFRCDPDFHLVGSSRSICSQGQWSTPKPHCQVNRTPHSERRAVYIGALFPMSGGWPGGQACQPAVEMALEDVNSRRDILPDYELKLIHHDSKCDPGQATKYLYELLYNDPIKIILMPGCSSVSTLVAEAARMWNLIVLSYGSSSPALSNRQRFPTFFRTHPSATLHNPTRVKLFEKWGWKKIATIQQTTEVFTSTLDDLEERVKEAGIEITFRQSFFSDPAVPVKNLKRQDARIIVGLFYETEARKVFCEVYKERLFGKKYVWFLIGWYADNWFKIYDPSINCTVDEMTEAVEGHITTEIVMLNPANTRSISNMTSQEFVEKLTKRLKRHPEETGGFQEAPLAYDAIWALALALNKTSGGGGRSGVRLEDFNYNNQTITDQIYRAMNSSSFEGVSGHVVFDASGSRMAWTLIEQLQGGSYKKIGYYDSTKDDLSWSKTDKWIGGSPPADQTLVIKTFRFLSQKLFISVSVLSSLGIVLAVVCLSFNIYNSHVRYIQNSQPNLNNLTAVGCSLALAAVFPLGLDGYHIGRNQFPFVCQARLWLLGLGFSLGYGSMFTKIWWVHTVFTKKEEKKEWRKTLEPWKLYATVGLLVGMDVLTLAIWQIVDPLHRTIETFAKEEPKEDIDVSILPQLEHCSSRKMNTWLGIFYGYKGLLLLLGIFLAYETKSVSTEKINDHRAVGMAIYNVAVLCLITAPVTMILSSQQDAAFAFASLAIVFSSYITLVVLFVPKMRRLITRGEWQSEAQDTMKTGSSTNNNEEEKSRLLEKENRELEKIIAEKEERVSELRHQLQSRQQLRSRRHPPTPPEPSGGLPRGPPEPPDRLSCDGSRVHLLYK
Chain of Cytochrome P450 2C9 (P11712 whole entry): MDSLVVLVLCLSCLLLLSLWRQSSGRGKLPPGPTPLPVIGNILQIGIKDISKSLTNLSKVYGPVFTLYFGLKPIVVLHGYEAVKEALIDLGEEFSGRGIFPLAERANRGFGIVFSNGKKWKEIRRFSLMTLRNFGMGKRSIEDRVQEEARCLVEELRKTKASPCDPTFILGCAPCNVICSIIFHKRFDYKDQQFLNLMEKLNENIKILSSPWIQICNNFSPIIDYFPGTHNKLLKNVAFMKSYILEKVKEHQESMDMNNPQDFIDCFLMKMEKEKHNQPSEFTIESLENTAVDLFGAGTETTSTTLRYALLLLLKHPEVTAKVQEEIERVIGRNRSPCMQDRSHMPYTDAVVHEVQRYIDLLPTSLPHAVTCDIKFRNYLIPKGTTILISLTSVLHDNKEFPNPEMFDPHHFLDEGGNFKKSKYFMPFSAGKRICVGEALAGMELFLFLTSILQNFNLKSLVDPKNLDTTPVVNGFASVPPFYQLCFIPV
Chain of Superoxide dismutase [Cu-Zn] (Homo sapiens), P00441 [G94A] (P00441 whole entry G94A, the tested form may be a part): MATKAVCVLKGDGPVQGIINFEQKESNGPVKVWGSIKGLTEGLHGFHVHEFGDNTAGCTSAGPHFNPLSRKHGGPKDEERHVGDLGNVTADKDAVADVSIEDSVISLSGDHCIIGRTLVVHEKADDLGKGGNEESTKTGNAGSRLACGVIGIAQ
Chain of Endothelin-1 receptor (Homo sapiens) (P25101 whole entry): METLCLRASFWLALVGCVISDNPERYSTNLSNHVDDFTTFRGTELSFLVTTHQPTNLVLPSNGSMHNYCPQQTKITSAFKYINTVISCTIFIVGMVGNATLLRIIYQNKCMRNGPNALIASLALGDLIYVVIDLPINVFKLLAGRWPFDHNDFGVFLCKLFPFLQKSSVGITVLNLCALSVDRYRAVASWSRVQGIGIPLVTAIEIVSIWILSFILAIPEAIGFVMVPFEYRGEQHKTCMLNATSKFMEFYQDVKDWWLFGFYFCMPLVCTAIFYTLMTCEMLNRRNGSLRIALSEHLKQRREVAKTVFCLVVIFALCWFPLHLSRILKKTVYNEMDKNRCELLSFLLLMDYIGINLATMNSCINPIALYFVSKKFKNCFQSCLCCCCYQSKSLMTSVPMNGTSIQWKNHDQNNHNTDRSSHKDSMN

O=c1cc(COc2cc(Cl)cc(Cl)c2)[nH][nH]1
Activity [1]: 100% | Papp [2]: 36.7 ×10⁻⁶ cm/s | inhibition [3]: -4% | IC50 [4]: > 50 µM | inhibition [5]: 10% | inhibition [6]: 3% | inhibition [7]: -7% | inhibition [8]: 3% | inhibition [9]: -2% | IC50 [10]: > 50 µM | PPB [11]: 98% | clearance [12]: 92 mL/min/kg | inhibition [13]: 25% | inhibition [14]: 15% | IC50 [15]: > 50 µM | half-life [16]: 3.6 h | half-life [17]: 2.1 h | Vd [18]: 5.7 L/kg | t1/2 [19]: 1.55 h | inhibition [20]: 5% | inhibition [21]: -1% | inhibition [22]: 6% | PPB [23]: 98% | inhibition [24]: 12% | inhibition [25]: 1% | inhibition [26]: -4% | AUC(0-t) [27]: 179 ng·h/mL | inhibition [28]: 3% | inhibition [29]: 0% | inhibition [30]: 1% | inhibition [31]: -2% | inhibition [32]: -2% | MTD [33]: 75 mg/kg | AUC(0-t) [34]: 42 ng·h/mL | inhibition [35]: 5% | concentration at 3 h [36]: 342 µM | inhibition [37]: 1% | inhibition [38]: 8% | inhibition [39]: -6% | inhibition [40]: 24%
